In ChEMBL document CHEMBL1123129, “Hypolipidemic activity of indan-1,3-dione derivatives in rodents” (J Med Chem, 1985):

Experiments:
Mus musculus [1] = assay: Compound was evaluated for the hypolipidemic activity in CF1 male mice at a dose of 40 mg/kg orally for Serum triglyceride at 16th day; format: functional; conditions: route oral
Summary of the method: (§1)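 CF1 male mice received the agent orally in 1% CMC at 10–60 mg/kg per day. Tail-vein blood was taken on days 9 and 16. Serum cholesterol was measured by modified Liebermann–Burchard on duplicate 25-µL samples, and serum triglyceride on day 16 in duplicate 50-µL samples. Values are % of vehicle control, mean ± SD, N = 6; Student's t test.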

Mus musculus [2] = assay: Compound was evaluated for the hypolipidemic activity in CF1 male mice at a dose of 20 mg/kg orally for Serum cholesterol at 9th day; format: functional; conditions: route oral; summary of the method: as §1
Mus musculus [3] = assay: Compound was evaluated for the hypolipidemic activity in CF1 male mice at a dose of 20 mg/kg orally for Serum cholesterol at 16th day; format: functional; conditions: route oral; summary of the method: as §1
Rattus norvegicus [4] = assay: Compound was evaluated for the hypolipidemic activity at 20 mg/kg per day orally for 14 days on triglycerides content in rat lipoprotein chylomicron; p</=0.001; format: functional; conditions: route oral
Summary of the method: (§2)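 Male Sprague–Dawley rats (~300 g) were dosed orally each day. Blood was drawn from the abdominal vein. Lipoprotein fractions (chylomicron, VLDL, LDL, HDL) were separated by the Hatch–Lees and Havel methods. Each fraction was assayed for cholesterol, triglyceride (enzymatic kit), neutral lipids, phospholipids and Lowry protein. Values are % of 1% CMC vehicle control, N = 6.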

[5] = target: T1, 3-hydroxy-3-methylglutaryl-coenzyme A reductase (Mus musculus) (UniProt Q01237); assay: In Vivo effect for the hypolipidemic activity on HMG-CoA reductase in CF1 mice after 16 days of oral administration at a dose of 20 mg/kg; format: organism-based; design: dose 20 mg/kg
T1 sequence (whole entry): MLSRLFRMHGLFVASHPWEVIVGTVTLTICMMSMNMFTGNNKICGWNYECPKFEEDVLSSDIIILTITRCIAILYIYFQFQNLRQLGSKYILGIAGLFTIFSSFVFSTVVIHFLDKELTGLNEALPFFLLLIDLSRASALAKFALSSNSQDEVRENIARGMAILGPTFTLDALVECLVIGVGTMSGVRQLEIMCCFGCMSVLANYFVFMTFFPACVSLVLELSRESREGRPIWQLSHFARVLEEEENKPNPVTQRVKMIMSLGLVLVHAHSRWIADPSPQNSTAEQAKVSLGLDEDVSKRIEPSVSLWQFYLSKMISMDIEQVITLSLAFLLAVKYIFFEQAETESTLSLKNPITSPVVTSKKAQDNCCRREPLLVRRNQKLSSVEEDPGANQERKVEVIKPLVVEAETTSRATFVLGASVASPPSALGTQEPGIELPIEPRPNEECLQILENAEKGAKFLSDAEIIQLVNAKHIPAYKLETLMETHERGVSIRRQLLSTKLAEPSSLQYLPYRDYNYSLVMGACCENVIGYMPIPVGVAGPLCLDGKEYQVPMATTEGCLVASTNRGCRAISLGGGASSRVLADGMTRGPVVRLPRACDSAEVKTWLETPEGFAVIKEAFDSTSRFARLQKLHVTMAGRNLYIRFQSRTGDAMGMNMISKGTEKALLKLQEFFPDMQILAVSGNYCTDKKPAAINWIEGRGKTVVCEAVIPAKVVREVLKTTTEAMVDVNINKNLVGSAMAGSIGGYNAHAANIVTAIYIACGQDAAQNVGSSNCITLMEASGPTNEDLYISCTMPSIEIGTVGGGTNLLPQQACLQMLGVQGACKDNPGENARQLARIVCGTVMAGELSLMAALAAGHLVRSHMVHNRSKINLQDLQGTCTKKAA
Summary of the method: (§3)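 CF1 male mice are dosed orally at 10–60 mg/kg per day for 16 days, with 1% CMC as the control vehicle. Liver is homogenized at 10% in 0.25 M sucrose + 0.001 M EDTA, pH 7.2. Enzymes are assayed by literature methods, with Lowry protein. Activity is given as % of control (X ± SD, N = 6), with p from Student's t test.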

Mus musculus [6] = species on record: Mus musculus; assay: In Vitro evaluation for the CF1 liver enzyme activity on Hepatic lipoprotein lipase at concentration 200 uM; format: functional
Summary of the method: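 Mouse liver enzymes assayed in vitro on 10% homogenates of CF1 male mouse liver, with test drug added at 50–200 μM. Each enzyme follows a published procedure. Protein is measured by Lowry. Activity is given as % of untreated control (X ± SD, N = 6).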

Rattus norvegicus [7] = assay: Compound was evaluated for the hypolipidemic activity at 20 mg/kg per day orally for 14 days on protein content in rat lipoprotein chylomicron; format: functional; conditions: route oral; summary of the method: as §2
[8] = target: T2, ATP-citrate synthase (Mus musculus) (UniProt Q91V92); assay: In Vivo effect for the hypolipidemic activity on ATP-Citrate Lyase in CF1 mice after 16 days of oral administration at a dose of 20 mg/kg; format: organism-based; design: dose 20 mg/kg; summary of the method: as §3
T2 sequence (whole entry): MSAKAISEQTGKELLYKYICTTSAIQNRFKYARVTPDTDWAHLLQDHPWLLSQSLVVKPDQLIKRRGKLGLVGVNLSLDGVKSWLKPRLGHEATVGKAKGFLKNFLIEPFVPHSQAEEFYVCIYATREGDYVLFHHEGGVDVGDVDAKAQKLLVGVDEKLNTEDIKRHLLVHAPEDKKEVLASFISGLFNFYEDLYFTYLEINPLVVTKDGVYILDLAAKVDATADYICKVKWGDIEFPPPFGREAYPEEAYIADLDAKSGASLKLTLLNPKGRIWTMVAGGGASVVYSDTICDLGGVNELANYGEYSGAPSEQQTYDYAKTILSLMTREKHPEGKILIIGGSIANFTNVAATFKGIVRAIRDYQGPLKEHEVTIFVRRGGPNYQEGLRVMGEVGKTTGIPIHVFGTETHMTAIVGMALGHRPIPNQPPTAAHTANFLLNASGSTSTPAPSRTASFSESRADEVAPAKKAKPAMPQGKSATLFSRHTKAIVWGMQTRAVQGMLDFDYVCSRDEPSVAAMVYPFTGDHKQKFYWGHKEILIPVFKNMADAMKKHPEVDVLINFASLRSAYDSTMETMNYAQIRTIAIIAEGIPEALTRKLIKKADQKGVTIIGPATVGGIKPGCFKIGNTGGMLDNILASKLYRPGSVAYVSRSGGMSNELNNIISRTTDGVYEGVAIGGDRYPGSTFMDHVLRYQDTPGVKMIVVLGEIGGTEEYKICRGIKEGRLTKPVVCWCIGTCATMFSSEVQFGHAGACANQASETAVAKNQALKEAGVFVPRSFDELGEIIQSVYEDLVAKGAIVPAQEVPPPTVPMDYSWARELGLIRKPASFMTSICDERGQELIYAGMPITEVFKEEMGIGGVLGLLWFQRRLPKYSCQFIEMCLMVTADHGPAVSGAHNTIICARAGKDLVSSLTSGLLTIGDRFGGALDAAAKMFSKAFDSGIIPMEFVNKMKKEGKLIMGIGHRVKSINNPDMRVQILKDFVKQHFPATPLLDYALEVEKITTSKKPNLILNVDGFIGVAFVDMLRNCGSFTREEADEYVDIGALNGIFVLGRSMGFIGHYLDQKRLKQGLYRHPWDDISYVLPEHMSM

[9] = target: Cholesterol 7-alpha-hydroxylase (Cytochrome P450 7A1) (Mus musculus, UniProt Q64505); assay: In vivo effect on Cholesterol 7-alpha-hydroxylase activity in CF1 mice after 16 days at 40 mg/kg oral dose; format: functional, organism-based; design: dose 40 mg/kg, route oral; conditions: read-out: Control; summary of the method: as §3
Sequence of Cholesterol 7-alpha-hydroxylase (Cytochrome P450 7A1) (Q64505 whole entry): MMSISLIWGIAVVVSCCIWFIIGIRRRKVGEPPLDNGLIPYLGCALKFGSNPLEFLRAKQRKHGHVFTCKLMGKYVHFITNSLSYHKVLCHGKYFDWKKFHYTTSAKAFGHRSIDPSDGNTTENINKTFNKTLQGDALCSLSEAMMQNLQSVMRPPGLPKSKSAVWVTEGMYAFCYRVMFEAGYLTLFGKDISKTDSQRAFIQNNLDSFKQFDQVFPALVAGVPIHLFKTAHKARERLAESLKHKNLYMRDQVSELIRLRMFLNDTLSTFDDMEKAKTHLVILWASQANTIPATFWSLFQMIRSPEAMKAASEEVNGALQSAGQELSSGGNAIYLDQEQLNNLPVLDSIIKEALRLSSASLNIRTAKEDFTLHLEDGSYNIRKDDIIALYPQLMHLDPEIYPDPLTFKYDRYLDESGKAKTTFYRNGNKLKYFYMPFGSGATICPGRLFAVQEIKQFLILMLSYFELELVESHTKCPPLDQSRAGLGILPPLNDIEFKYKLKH

- Control [5]: 114%
- Control [8]: 43%
- activity at 384 h [9]: 55%
SMILES: COc1ccc(C2C(=O)c3ccccc3C2=O)cc1 [ANISINDIONE]
- Control (Mus musculus [1]): 73%
- Control (Mus musculus [2]): 67%
- Control (Mus musculus [3]): 62%
- Control (Rattus norvegicus [4]): 72%
- Control (Mus musculus [6]): 93%
- Control (Rattus norvegicus [7]): 118%
